Results reported in the EternaBench riboswitch data.

System: MS2 coat protein
Assay: apparent Kd, MS2 coat protein; higher = weaker binding; RNA-MaP array; FMN 200 µM where present
Procedure, shortened: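 Stalled E. coli RNA polymerase transcribed each design on Illumina sequencing-chip clusters. The clusters were titrated with SNAP-549-labelled MS2 coat protein, starting at 0.7 or 1.5 nM and doubling up to 3 µM, first without ligand and then with constant ligand, in 100 mM Tris-HCl pH 7.5, 80 mM KCl, 4 mM MgCl2, BSA, DTT, yeast tRNA and Tween-20. Green signal was normalised to red-channel RNA signal and to the control-cluster median Fmax. The apparent Kd is the median of filtered binding-curve fits made for each cluster.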

[1] = designed as: OFF switch for flavin mononucleotide, no ligand
[2] = ligand present: flavin mononucleotide, designed as: OFF switch for flavin mononucleotide
[3] = designed as: ON switch for flavin mononucleotide, no ligand
[4] = ligand present: flavin mononucleotide, designed as: ON switch for flavin mononucleotide

Sequence	apparent Kd [1]	apparent Kd [2]	apparent Kd [3]	apparent Kd [4]
GCAGCAUAGUUUACUAGCUGUUACAUGAGGAUCACCCAUGUUCAGGAUAUGGUCUGGAUUACAGGCCAGAAGGGAACAAGCUGC	14.8 nM	12 nM	–	–
AGGCCACAAGGAUAUACAUGAGGAUCACCCAUGUAGAAAGACGUGUGGUCAUGUUCGAGUAGAAGGUGUAGCGG	12.9 nM	12.7 nM	–	–
CCACGACCGGAGAAGGCAGUUUGUGGGCCUGUUCCUGUCGGAUACAUGAGGAUCACCCAUGUACCUGAGGAUAUCUGGUCGUAG	4.99 nM	5.57 nM	–	–
UGAAAUCAUGUAGGAUAUGCAUGGCGCAGCUACGCAGAAGGACAUGAGGAUCACCCAUGUUAUAGCUACCCAGUUCGGUGGCAA	30.6 nM	173 nM	–	–
CACUCGUGUCUAGGAUAUGAGUGACAAGCGCGAGAUUUUCUCGCCGCUAGCUCAGAAGGAGACAUGAGGAUCACCCAUGUAAGG	59.7 nM	12.5 nM	–	–
UCAGGCUUCGAGAAGGACAUGAGGAUCACCCAUGUUAAUUUGAAGCAGCCGUGAGGCUGCAUCAUGUAGGAUAUCGGAGUCUGC	6.17 nM	10.2 nM	–	–
UUGUUGUAUGUAGGAUAUGCAUAUUAUUAUUAUGCAGAAGGACAUGAGGAUCACCCAUGUAUGUUAUUAUUAUAUGUUAUGUGU	39.9 nM	63.1 nM	–	–
GGCGGUGACAUAGGAUAUCUUCUAAUGCACAUGAGGAUCACCCAUGUCGCUACGCACGGGUUUGAAGAGAAGGGUGUUCGUGCC	–	–	346 nM	286 nM
UAUAUGUCAGGAUAUUAAUUAAAAUGGAAUUUAGUUUUAAUUAAGAAGGGACAUGAGGAUCACCCAUGUUCCUC	20.9 nM	128 nM	–	–
GAUCUGUCGGUUGACCCAACAUGAGGAUCACCCAUGUAUGUGGAGGAUAUCUAGAUCUGCGGACGAGAGAAGGCCGCAUACGUU	69 nM	421 nM	–	–
ACUUCACAUGAGGAUCACCCAUGUCAGGCCGGACUAGGAUAUUAUCAUGCAGCGUGACAGUGAGAAGGAGUUGGAU	–	–	162 nM	188 nM
AUGGUUGUCGUAGGAUAUGUAGGAUAUUCCUACAUGAGGAUCACCCAUGUUCGCAUGGAAGAAGGACAGAAGGACGAUGACCAU	–	–	1150 nM	9.7 nM
CGCAUGUAAGGAUAUUAGUAGUAGUCAGAAUAGACUAUUACUGAGAAGGUACAUGAGGAUCACCCAUGUUAGCG	117 nM	592 nM	–	–
CAGUCUACAGGAUAUACAUGAGGAUCACCCAUGUAAAUUCACUUUCGAUAGUCUACAUGUAGAAGGGUAGACUG	15.5 nM	18.6 nM	–	–
UUUGGGUGGCUGGAGGAUAUCCUGGUUGUUACAUGAGGAUCACCCAUGUGCCGCGCGGUUCGCGAGGAGAAGGCUGGCGGCCGUU	–	–	147 nM	33.6 nM
AAAAAACAUGAGGAUCACCCAUGUCAGGAUAUCGAAAAAAAAAAAAAAAAAAAAAAAACGAGAAGGGACAAAAA	99.3 nM	104 nM	–	–
UGUCGGAGCAGAGGAUAUUACAUGAGGAUCACCCAUGUAUGAACCAAUAGCUGGAAACAGCAAUAUAAGAAGGCUGCUCCGACA	5.59 nM	5.48 nM	–	–
GUCAGCUCGUGAGGAUAUACAACACUGCUUCGGCAGUGUAUUAAGAUCACAUGAGGAUCACCCAUGUAGAAGGCAGGAGCUGAU	15.7 nM	250 nM	–	–
UUGUUAUAUGUAGGAUAUGCAUAUUAUUAUUAUGCAGAAGGACAUGAGGAUCACCCAUGUAUGUUGUUGUUAUAUAUUAUAUAU	24.8 nM	27.8 nM	–	–
ACGGCUGUCAGAGGAUAUGGUUACAUGAGGAUCACCCAUGUCAAGGGUCUAACUAAGUAUAACUACUAGAAGGCUGAUGGCCGA	674 nM	350 nM	–	–
CAUGGGACUUCCUCGCGGAACAUGAGGAUCACCCAUGUUGCGGAGGAUAUACUUCGGCGCUCCGAGUAGAAGGCUGCAGAUCCC	24.4 nM	33.1 nM	–	–
GCACGAGACUAAGGAUAUGGAGUAUCUACAUUAAACAUGAGGAUCACCCAUGUAGGGAGUAUGAUUCAGAAGGUAGAGACGUGC	–	–	157 nM	37.3 nM
AUGUACCUAGGAUAUACAUGAGGAUCACCCAUGUUAACUUUGCAAUCAAGUUAAUAUUGUAGAAGGAGGUGAAA	61.5 nM	107 nM	–	–
UGGUACUAGGGAGGAUAUGGGAAGAUACAUGAGGAUCACCCAUGUCUAAGAAUGCCGAGAGGCAACUAGAAGGCCCUAGUACCU	–	–	98.3 nM	496 nM

Sequence	apparent Kd [1]	apparent Kd [2]	apparent Kd [3]	apparent Kd [4]
GUCUCGUCAGGAUAUGACGCUACAUUUUGUUUUUAGAAGAGUCAGAAGGGACAUGAGGAUCACCCAUGUGAUUC	329 nM	402 nM	–	–
UUAUUUUUUGAGGAUAUGCGACGUUUUUUCGUCGUAGAAGGCGAUACAUGAGGAUCACCCAUGUUUAUGGGCAU	89.7 nM	157 nM	–	–
CUUAGACAUGAGGAUCACCCAUGUGAGGAUAUGAUGCAGCAGUGGUCUACGCUGUGCAUCAGAAGGCACAUAUG	120 nM	155 nM	–	–
ACAUGAGGAUCACCCAUGUGUGCAUAGGAUAUUGAGGAUUAGGGAUAUUAUUAUGGAUUUGCCCACAAGAAGGAUGAAAGUGUU	–	–	17.8 nM	15.7 nM
UUAAAUCAUGUAGGAUAUGCAUGGCGAAGCUACGCAGAAGGACAUGAGGAUCACCCAUGUUAUAGCUAGCCAGUUCGCUGGCAA	23.6 nM	164 nM	–	–
CUAUAUAUAUGAGGAUAUGUAUAUCCAACAUGAGGAUCACCCAUGUUGAGGAUCACCCAUGUAAAGCAGAAGGCAUAUAUAUAG	–	–	22.7 nM	13.4 nM
AAAUCGGCGGAGAAGGGACCUUUACCCUAUCGGUCAGGAUAUCCGCUACAUGAGGAUCACCCAUGUGCCGGGUGUCCGCGUGUG	22.2 nM	12.2 nM	–	–
CAAGACAUUCGAAACUGCCGGCCGCAGGAUAUGGGUCGUUUAUACAUGAGGAUCACCCAUGUCGCCUAGAAGGGCGGCUGGGUC	–	–	174 nM	17.6 nM
ACAAAGCAUGUAGGAUAUCCAUUGCGUCGCGAUGGAGAAGGACAACACACAUGAGGAUCACCCAUGUGAUCACCCAUGUCAUGU	866 nM	1210 nM	–	–
GCCAUCACAUGAGGAUAUGCUCGGGUUUCCCGAGCAGAAGGCAUGUCAUAAGACAUGAGGAUCACCCAUGUAGUUAAGAUGGCA	–	–	399 nM	14.5 nM
AAGCAGGUAAAUAAACUCAAUUACAUGAGGAUCACCCAUGUAUAGGAUAUCGUCAGGAAUACUGACGAGAAGGAUACAUCCUGC	17.7 nM	63.9 nM	–	–
UUGGUUGUCGUAGGAUAUGUAGGAUAUUCCUACAUGAGGAUCACCCAUGUUCGCAUGGAAGAAGGACAGAAGGACGAUGACCAU	–	–	1290 nM	23.7 nM
AGAAGACAUGAGGAUCACCCAUGUGGGAUUAUGGGAGGAUAUACAAAGACGAGAGUCAGAGUAGAAGGCCUAGGAC	–	–	65.6 nM	26.7 nM
GAGUAGGGAGGAUAUACGUGCUCAAUCCCGGAAAGCGGGAAACAUGAGGAUCACCCAUGUAGAAGGCCCAUAAA	82.1 nM	46.4 nM	–	–
AAUCCACAUGAGGAUCACCCAUGUGAGGAUAUGAUACUAUGUACUUCGGUACAUAGUAUCAGAAGGCAUAUGAA	25.3 nM	30.4 nM	–	–
AAAAGACAUGAGGAUCACCCAUGUGAAAACGUAGGAGGAUAUGUCUGGAAAACAUGCUGGACAGAAGGCCUGUGUC	–	–	40.1 nM	22.1 nM
AAAACAUGAGGAUCACCCAUGUAUAGAUCGAUUAUUAGGAGUGAGGAUAUGCAAGUUAUAAGGUAGCAGAAGGCACUGGGAAAA	–	–	25.7 nM	24.8 nM
CUCAAACAUGAGGAUCACCCAUGUGUUGUCAUGGGAGGAUAUCCAAGUUCGUUGUAGUCGGGAGAAGGCCUAUGUC	–	–	213 nM	41.1 nM
CUUUUGUGAGGAUAUUCGUCAUAAGGUUGUAAACCUGUGACGAAGAAGGCACAUGAGGAUCACCCAUGUGUCCU	15.7 nM	26.4 nM	–	–
AGCUGGUGACAGCAUCGAGCUAAACAUGAGGAUCACCCAUGUAGAAGGCUGUACGGUUACCGUACAGAGGAUAUACAAAGCUCG	6.06 nM	7.17 nM	–	–
GUUUAUUUACAGAAGGUGUUUUACAUGAGGAUCACCCAUGUUUAAAUUUAUAAAGAAUUUAUUUACAAGGAUAUGUACAAUUUU	–	–	34.1 nM	19 nM
ACAUGAGAUUUAGGAUAUAUAGUACCUACAUGUGACAUGAGGAUCACCCAUGUGGUAAGUAUGACAUAGAAGGAAAAGAUAUGU	–	–	66 nM	67 nM
GUCAUCGUAUGAGGAUAUGGCACCGAAACGGUGCCAGAAGGCAUGUCAAUAGACAUGAGGAUCACCCAUGUGUUAUCGAUGGCA	–	–	116 nM	13.2 nM
AGGAUAGGAAAAUUUGUCCAUUGUACAGAAGGCCAACAUGAGGAUCACCCAUGUAAGAAAAGGAUGGAGGAUAUGUAUAGGGCC	–	–	37.6 nM	10.6 nM
